Compounds with a hit are over-represented: about 3.7% of the library has one in this group of screens.
proCasp3 act – activates human procaspase-3; P42574; recombinant procaspase-3 D3A, Ac-DEVD-pNA absorbance 405 nm; activation, % at 8.5 µM; 330,000 compounds, 0.11% hits; AID 463141;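 active means activation above the mean of all tested compounds plus 3 SD, cut at about 21% in these data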
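assay system = Procaspase-3 D3A mutant | signal = absorbance at 405 nm, 0 and 120 min | times = 1 h preincubation plus 2 h reaction at 25 °C | repeats = single replicate | read-out = % activation between DMSO and enzyme-spiked controls | medium = Zinc-free HEPES saline buffer with Triton X-100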
NR3A LBD binder – modulators (binders) of human NR3A ligand-binding domain; NR3A LBD differential scanning fluorimetry, Tm shift; 0% = protein alone, 100% = glycine-bound protein; 340,000 compounds, 2.5% hits; Tm shift relative to glycine control, % at 25 µM;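 active means melting temperature shift of at least 10% of the positive control shift, at one fixed dose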
MPTP block – permeability transition pore inhibition. isolated mouse mitochondria, Ca2+ swelling absorbance, 30 min. inhibition, % at 10 µM. 360,000 compounds, 1.4% hits. AID 602449;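 active means inhibition of 50% or more, scaled per plate between neutral and stimulator controls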
aDG glyco up – increases alpha dystroglycan glycosylation; Pro5-aDG cells, alpha-DG glycosylation AlphaScreen (IIH6); 0% Pro5, 100% B10-LARGE cell signal; activation, % at 10 µM; 360,000 compounds, 0.22% hits; AID 624168;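 active means activation of at least 8% versus controls, or a plate z-score of at least 8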;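 further: Pro5 are CHO cells carrying HIG-tagged alpha-DG that lacks glycosylation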
procasp7 counter – counter-screen: procaspase-7 (human) activation | recombinant procaspase-7, Ac-DEVD-pNA absorbance 405 nm; D23A/D198A/D206A triple mutant, cannot self-cleave; scale: DMSO 0, 5 µM enzyme 100 | activation, % at 8.5 µM | 330,000 compounds, 0.093% hits | AID 463210;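 active means percent activation above the screen-wide mean plus 3 SD, cut at about 25% in these data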
Target sequence (P55210 whole entry D23A/D198A/D206A): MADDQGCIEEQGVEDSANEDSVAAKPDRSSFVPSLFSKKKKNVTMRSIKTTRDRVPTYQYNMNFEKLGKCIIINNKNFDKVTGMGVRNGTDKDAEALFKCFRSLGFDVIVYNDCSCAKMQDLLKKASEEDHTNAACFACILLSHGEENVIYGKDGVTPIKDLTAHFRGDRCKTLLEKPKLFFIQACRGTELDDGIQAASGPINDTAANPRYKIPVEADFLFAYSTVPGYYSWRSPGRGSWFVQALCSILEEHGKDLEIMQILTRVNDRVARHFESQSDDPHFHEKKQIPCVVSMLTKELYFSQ
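buffer or medium = Zinc-free HEPES/NaCl buffer, pH 7.4 | material = Procaspase-7 triple mutant (PC-7 D3A) | input = 2 µM procaspase-7 mutant as dispensed | signal = Epi-absorbance of released pNA at 405 nm, two timepoints | timing = 1 h preincubation, 2 h reaction | replicates = singlicate compound testing | evaluation = % activation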
Rh123 counter – membrane potential counter-screen of mitochondrial pore inhibitors. shares compounds with MPTP block. isolated mitochondria, Rhodamine 123 fluorescence. inhibition, % at 10 µM. 5,000 compounds, 78% hits; in the data active means inhibition above about 22%
MPTP abs DR – MPTP inhibition, dose response swelling confirmation; shares compounds with MPTP block; isolated mitochondria swelling, absorbance; IC50, µM; 780 compounds, 58% hits; in the data active means IC50 below about 20 µM
MPTP counter DR – active in counter-screen for permeability transition pore inhibitors | shares compounds with MPTP block | isolated mitochondria counterscreen, fluorescence read-out | IC50, µM | 780 compounds, 49% hits; in the data active means IC50 below about 80 µM
Of the large screens only hits and unclear results are named; the others gave an inactive call (follow-up assays come after a bar, where shown).

COc1ccc([N+](=O)[O-])cc1NC(=O)CSc1nc(C)cc(C)n1	none
CN(C)c1ccc(NC(=O)Nc2csc3ccccc23)cc1	NR3A LBD binder 18, MPTP block 52 | Rh123 counter 54
CCCCn1c(NC(=O)c2ccccc2Cl)c(C#N)c2nc3ccccc3nc21	MPTP block 96 | Rh123 counter 70
COc1ccc(OCCOC(=O)c2[nH]c(C)c(C(C)=O)c2C)cc1	MPTP block 56 | Rh123 counter 31
O=S(=O)(NCc1ccncc1)c1ccc(Br)s1	MPTP block 63, aDG glyco up 8.9 | Rh123 counter 96
O=C(O)Cc1ccc(NC(=O)c2ccc3c(c2)C(=O)N(Cc2ccccc2)C3=O)cc1	none (no result: proCasp3 act, NR3A LBD binder, procasp7 counter)
CCC(=O)N1CCc2cc(S(=O)(=O)NCCC(=O)N3CCc4ccccc4C3)ccc21	MPTP block 76 | Rh123 counter 61
COc1cc(C(O)c2nc(-c3cc(F)cc(F)c3)cs2)ccc1F (configuration not stated)	none (no result: proCasp3 act, NR3A LBD binder, procasp7 counter)
CSc1ccc(CN2CCC(C)(Oc3cccc(F)c3)C2)cc1 (configuration not stated)	none (no result: proCasp3 act, NR3A LBD binder, procasp7 counter)
Cc1sc2ncnc(NC3CCN(Cc4ccccc4)CC3)c2c1C	MPTP block 91 | Rh123 counter 71
CCOc1ccc(-c2cnc(NCc3cccc4ccccc34)n2CCOC)cc1	MPTP block 89 | Rh123 counter 97
COc1cccc2cc(C(=O)NCCc3ccccc3)oc12	none
CC1(c2nc3ccccc3[nH]2)CCC2=Nc3ccccc3CN21 (configuration not stated)	none (no result: proCasp3 act, NR3A LBD binder, procasp7 counter)
Cc1ccccc1NC(=O)Nc1ccc(C(F)(F)F)cc1	MPTP block 79.5 | Rh123 counter 87.0
COC(=O)COc1ccc(S(=O)(=O)NCc2ccncc2)cc1	MPTP block 85 | Rh123 counter 87
COc1cc(/C=N/NC(=O)c2ccc(N)cc2)ccc1OC(=O)c1cccc(C)c1	none (no result: proCasp3 act, procasp7 counter)
O=C(NC1=NCCS1)c1sc2ccccc2c1Cl	none
COc1cc(C(O)c2nc(-c3ccc(N(C)C)cc3)cs2)ccc1F (configuration not stated)	MPTP block 63.9 (no result: proCasp3 act, NR3A LBD binder, procasp7 counter) | Rh123 counter 65.7
O=C(Nc1ccccc1)c1cccc(N2C(=O)CCC2=O)c1	none
Cc1ccc(S(=O)(=O)N2CCOCC2)cc1NC(=O)Nc1ccc([N+](=O)[O-])cc1	MPTP block 100 | Rh123 counter 99
C/C(=N\NC(=O)c1cc(-c2ccncc2)nc2ccccc12)c1ccc(OC(F)F)cc1	none
O=C(CSCc1ccc(F)cc1)Nc1ccccc1C(=O)N1CCOCC1	none
OC(CNCC1CCCO1)Cn1c2ccc(Cl)cc2c2cc(Cl)ccc21 (configuration not stated)	none
Cc1ccc(OC(F)F)c(NC(=O)Nc2cccc(C(F)(F)F)c2)c1	NR3A LBD binder 28.9, MPTP block 96.0 | Rh123 counter 73.3
O=C(Nc1ncc(Cc2cc(Cl)ccc2Cl)s1)c1ccc([N+](=O)[O-])cc1	MPTP block 51 | Rh123 counter inactive | MPTP abs DR inactive | MPTP counter DR <2.5
O=C(Nc1cccc(C(F)(F)F)c1)Nc1nnc([C@H]2C[C@H](O)[C@@H](CO)O2)s1	none (no result: proCasp3 act, NR3A LBD binder, procasp7 counter)
Fc1ccc(C2=Nc3cccc4cccc(c34)N2)cc1	none
CCCCCn1c(N)c(-c2nc3ccccc3s2)c2c([N+](=O)[O-])nn(CC)c(=O)c21	MPTP block 97 | Rh123 counter inactive | MPTP abs DR 11 | MPTP counter DR <2.5
Cc1cccc(Oc2cc(NC(=O)c3ccccc3)cc([N+](=O)[O-])c2)c1	MPTP block 68 | Rh123 counter 81
CNC[C@@H](Cc1ccccc1)NC[C@@H](CC1CCCCC1)NCCCc1ccccc1	MPTP block 71.9 | Rh123 counter inactive
Cc1ccc(S(=O)(=O)Nc2cc(Cl)c(O)cc2C)cc1	MPTP block 65 | Rh123 counter inactive | MPTP abs DR 15 | MPTP counter DR 23

Source: PubChem (several laboratories)
